Assay results taken from ChEMBL document CHEMBL4428077, “Synthesis and Biological Evaluation of N-((1-(4-(Sulfonyl)piperazin-1-yl)cycloalkyl)methyl)benzamide Inhibitors of Glycine Transporter-1” (J Med Chem, 2016).

Legend:
Rattus norvegicus [1] = experiment: In vivo inhibition of glycine transporter-1 in Sprague-Dawley rat assessed as CSF glycine level at 30 mg/kg, po measured 2 hrs post dose by LC-MS/MS analysis relative to control; assay type: functional; design: scale not given: the % may be the effect or the level left
How it was run: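 Drug-naive Sprague-Dawley rats, n = 5 per group, given acute oral doses of 0.4-160.9 μmol/kg (0.3-100 mg/kg). Vehicle was Solutol 5% in 20% Captisol / 25 mM PBS, pH 2. Killed 2 h post-dose. CSF glycine was quantified by LC-MS/MS with a deuterated-glycine standard and expressed as % vehicle control, mean ± SEM. Two-way ANOVA with Tukey test.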

[2] = Drug level in Sprague-Dawley rat CSF at 30 mg/kg, po measured 2 hrs post dose by LC-MS/MS analysis; assay type: ADME, organism-based, Cerebrospinal fluid; settings: read-out: Drug uptake
How it was run: (§1)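 Drug-naive Sprague−Dawley rats (n = 4−5/group) were dosed orally once in 5% Solutol plus 20% Captisol in 25 mM PBS, pH 2, and euthanized 2 h later by CO₂. CSF was drawn from the cisterna magna. Drug was measured in CSF, brain and plasma; data as mean ± SEM.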

[3] = Drug level in Sprague-Dawley rat brain at 30 mg/kg, po measured 2 hrs post dose by LC-MS/MS analysis; assay type: ADME, organism-based; settings: read-out: Drug uptake; how it was run: as §1
[4] = Drug level in Sprague-Dawley rat brain at 100 mg/kg, po measured 2 hrs post dose by LC-MS/MS analysis; assay type: ADME, organism-based; settings: read-out: Drug uptake; how it was run: as §1
[5] = Drug level in Sprague-Dawley rat plasma at 30 mg/kg, po measured 2 hrs post dose by LC-MS/MS analysis; assay type: ADME, organism-based; how it was run: as §1
Rattus norvegicus [6] = experiment: In vivo inhibition of glycine transporter-1 in Sprague-Dawley rat assessed as CSF glycine level at 3 mg/kg, po qd for 5 days measured 2 hrs post last dose by LC-MS/MS analysis relative to control; assay type: functional; design: scale not given: the % may be the effect or the level left
How it was run: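 Drug-naive Sprague-Dawley rats, n = 5 per group, dosed orally once daily for 5 days with vehicle or 1.6, 4.8 or 16.1 μmol/kg. Vehicle was 5% Solutol / 20% Captisol in 25 mM PBS, pH 2. Killed 2 h or 48 h after the last dose. CSF glycine was expressed as % of vehicle control (vehicle 2 h post last dose), mean ± SEM. Two-way ANOVA with Tukey test.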

[7] = Drug level in Sprague-Dawley rat CSF at 1 mg/kg, po qd for 5 days measured 2 hrs post last dose by LC-MS/MS analysis; assay type: ADME, organism-based, Cerebrospinal fluid; settings: read-out: Drug uptake
How it was run: (§2)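 Drug-naive Sprague−Dawley rats (n = 5/group) were dosed orally once daily for 5 days in 5% Solutol plus 20% Captisol in 25 mM PBS, pH 2, and sacrificed 2 h after the last dose. Drug was measured in CSF, brain and plasma; mean ± SEM.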

[8] = Drug level in Sprague-Dawley rat brain at 1 mg/kg, po qd for 5 days measured 2 hrs post last dose by LC-MS/MS analysis; assay type: ADME, organism-based; settings: read-out: Drug uptake; how it was run: as §2
[9] = Drug level in Sprague-Dawley rat plasma at 10 mg/kg, po qd for 5 days measured 2 hrs post last dose by LC-MS/MS analysis; assay type: ADME, organism-based; how it was run: as §2
[10] = biological target: Voltage-gated inwardly rectifying potassium channel KCNH2 (Homo sapiens, UniProt Q12809); experiment: Inhibition of human ERG channel expressed in HEK293 cells by patch clamp assay; assay type: cell-based
Voltage-gated inwardly rectifying potassium channel KCNH2, sequence (Q12809 whole entry): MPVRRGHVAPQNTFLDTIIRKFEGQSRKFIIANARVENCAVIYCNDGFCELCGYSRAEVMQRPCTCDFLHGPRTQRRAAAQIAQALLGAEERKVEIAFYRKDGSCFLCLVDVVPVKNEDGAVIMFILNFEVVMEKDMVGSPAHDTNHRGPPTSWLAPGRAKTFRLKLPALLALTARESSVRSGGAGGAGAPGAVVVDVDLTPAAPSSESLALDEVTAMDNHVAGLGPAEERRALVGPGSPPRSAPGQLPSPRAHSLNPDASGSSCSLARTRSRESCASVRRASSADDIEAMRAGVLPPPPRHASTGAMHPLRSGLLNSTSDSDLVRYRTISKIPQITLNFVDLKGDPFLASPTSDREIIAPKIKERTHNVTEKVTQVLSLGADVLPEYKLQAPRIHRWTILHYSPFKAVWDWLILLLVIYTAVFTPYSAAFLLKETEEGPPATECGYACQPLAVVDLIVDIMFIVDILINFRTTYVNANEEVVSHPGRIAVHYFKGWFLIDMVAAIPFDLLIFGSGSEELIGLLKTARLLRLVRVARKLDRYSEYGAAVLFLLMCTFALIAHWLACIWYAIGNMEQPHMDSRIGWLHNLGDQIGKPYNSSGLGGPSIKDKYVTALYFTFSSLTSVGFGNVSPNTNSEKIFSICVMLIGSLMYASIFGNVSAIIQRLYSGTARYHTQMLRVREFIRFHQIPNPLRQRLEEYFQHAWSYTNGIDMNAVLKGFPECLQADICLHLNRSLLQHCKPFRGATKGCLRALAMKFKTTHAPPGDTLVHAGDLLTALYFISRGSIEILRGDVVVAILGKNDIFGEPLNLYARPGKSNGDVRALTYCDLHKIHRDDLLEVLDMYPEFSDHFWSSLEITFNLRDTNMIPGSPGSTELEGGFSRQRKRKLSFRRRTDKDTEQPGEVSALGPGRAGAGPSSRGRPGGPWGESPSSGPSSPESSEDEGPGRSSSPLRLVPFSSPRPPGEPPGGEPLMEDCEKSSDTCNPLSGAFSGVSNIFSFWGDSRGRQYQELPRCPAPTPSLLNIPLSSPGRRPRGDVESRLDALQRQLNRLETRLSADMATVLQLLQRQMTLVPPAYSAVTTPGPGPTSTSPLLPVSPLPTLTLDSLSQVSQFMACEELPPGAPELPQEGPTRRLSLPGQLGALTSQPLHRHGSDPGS
How it was run: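 PatchXpress patch-clamp on HEK293 cells stably expressing hERG. Five-point concentration-response, n = 3.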

[11] = Protein binding in human plasma; assay type: ADME, cell-free; settings: read-out: PPB (converted)
[12] = Total clearance in Sprague-Dawley rat at 10 mg/kg, po or 2 mg/kg, iv administered as single dose measured up to 24 hrs post dose by LC-MS/MS analysis; assay type: ADME, organism-based; settings: in vivo
How it was run: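 Groups of three drug-naive adult male Sprague–Dawley rats, single dose: IV 3.1 μmol/kg in 5% DMSO/10% Solutol in saline (5 mL/kg), or PO 15.7 μmol/kg in 5% Solutol/10% Captisol in 25 mM PBS adjusted to pH 2 with HCl. Plasma concentration–time data give the parameters; mean ± SD.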

[13] = Tmax in cynomolgus monkey plasma at 5 mg/kg, po by LC-MS/MS analysis; assay type: ADME, organism-based, Macaca fascicularis
How it was run: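 Three female cynomolgus monkeys per group, single dose: IV 1.5 μmol/kg in 5% DMSO/10% Solutol in saline, pH 6.5 (2 mL/kg), or PO 7.8 μmol/kg in 5% Solutol in 20% Captisol, 25 mM PBS, pH 2 (5 mL/kg). Parameters come from plasma concentration–time data; mean ± SD.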

[14] = Oral bioavailability in Sprague-Dawley rat at 10 mg/kg administered as single dose measured up to 24 hrs post dose by LC-MS/MS analysis; assay type: ADME, organism-based; settings: in vivo
How it was run: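 Male Sprague-Dawley rats, n = 3 per group. Dosing was 3.1 μmol/kg IV (5% DMSO / 10% Solutol in saline, 5 mL/kg) and 15.7 μmol/kg PO (5% Solutol / 10% Captisol in 25 mM PBS, pH 2). F = (AUC_INF,po × Dose_iv)/(AUC_INF,iv × Dose_po). Mean ± SD.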

[15] = Ratio of drug level in Sprague-Dawley rat brain to plasma at 3 to 10 mg/kg, po measured 2 hrs post dose by LC-MS/MS analysis; assay type: ADME, organism-based; settings: read-out: BPR
How it was run: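 Drug-naive male Sprague–Dawley rats (n = 4–5/group) were dosed orally in 5% Solutol/10% Captisol in 25 mM PBS, pH 2, and euthanized by CO2 2 h post-dose. CSF (50–100 μL) was taken from the cisterna magna, and brain and plasma were collected; drug was measured in each matrix. Quantitation limit 1.0 ng/mL.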

[16] = Drug level in cynomolgus monkey plasma at 3 mg/kg, po measured at 0.5 hr post dose by LC-MS/MS analysis; assay type: ADME, organism-based, Macaca fascicularis
[17] = Drug level in cynomolgus monkey plasma at 3 mg/kg, po measured at 8 hrs post dose by LC-MS/MS analysis; assay type: ADME, organism-based, Macaca fascicularis
[18] = Drug level in cynomolgus monkey plasma at 10 mg/kg, po measured at 1 hr post dose by LC-MS/MS analysis; assay type: ADME, organism-based, Macaca fascicularis
How it was run: (§3)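 Cynomolgus monkeys (n = 3/group) fitted with subcutaneous CSF ports were dosed orally at 0.4−15.7 μmol/kg in 5% Solutol plus 20% Captisol in 25 mM PBS, pH 2. CSF (about 0.30 mL) and blood were sampled predose and at 0.5, 1, 2, 3, 4, 8, 12 and 24 h. Quantitation limit 1.0 ng/mL; mean ± SD.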

[19] = Drug level in cynomolgus monkey plasma at 10 mg/kg, po measured at 12 hrs post dose by LC-MS/MS analysis; assay type: ADME, organism-based, Macaca fascicularis; how it was run: as §3
[20] = Drug level in cynomolgus monkey CSF at 10 mg/kg, po measured at 4 hrs post dose by LC-MS/MS analysis; assay type: ADME, organism-based, Macaca fascicularis, Cerebrospinal fluid; settings: read-out: Drug uptake; how it was run: as §3
[21] = Toxicity in cynomolgus monkey assessed as gross behavioral abnormality at 0.3 to 10 mg/kg, po measured up to 24 hrs post dose; assay type: organism-based, Macaca fascicularis; settings: in vivo
How it was run: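 Cynomolgus monkeys (n = 3/group) received an oral dose of 0.4, 1.5, 4.7 or 15.7 μmol/kg in 5% Solutol/20% Captisol in 25 mM PBS, pH 2. CSF was drawn via subcutaneous ports and blood sampled predose and at 0.5–24 h.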

## Cl.Cn1cc(S(=O)(=O)N2CCN(C3(CNC(=O)c4ccc(C(F)(F)F)cc4Cl)CCC(F)(F)CC3)CC2)nn1
Rattus norvegicus [1]
  Activity: 317.2%
[2]
  concentration at 2 h: 8.3 nM
[3]
  concentration at 2 h: 66.8 nM
[4]
  concentration at 2 h: 46.3 nM
[5]
  concentration at 2 h: 490 nM
Rattus norvegicus [6]
  Activity: 266.3%
[7]
  concentration at 2 h: 1 nM
[8]
  concentration at 2 h: 21 nM
[9]
  concentration at 2 h: 237 nM

## CC(NC(=O)c1ccc(C(F)(F)F)cc1Cl)C1(N2CCN(S(=O)(=O)c3cn(C)nn3)CC2)CCC(F)(F)CC1.Cl (single isomer, unassigned; (+))
[10]
  IC50: 20.2 µM
[11]
  fraction unbound: 0.12
[12]
  clearance: 23.3 mL/min/kg
[13]
  Tmax: 1.67 h
[14]
  bioavailability: 27.2%
[15]
  Kp at 2 h: 0.1 to 0.2
[16]
  concentration at 0.5 h: 1.6 ng/mL
[17]
  concentration at 8 h: 2 ng/mL
[18]
  concentration at 1 h: 203 ng/mL
[19]
  concentration at 12 h: 135 ng/mL
[20]
  concentration at 4 h: 8.4 ng/mL
[21]
  Activity: Non-Toxic
